As usually defined, the IC50 is the concentration that inhibits the measured activity by half. Lower therefore signals higher potency.

The values below come from ChEMBL document CHEMBL1153354, “Amide-containing diketoacids as HIV-1 integrase inhibitors: synthesis, structure-activity relationship analysis, and biological activity” (Bioorg Med Chem, 2009).

Experiment [1] has as its target T1, Human immunodeficiency virus type 1 integrase (Human immunodeficiency virus 1, UniProt Q7ZJM1). Briefly: Inhibition of HIV1 integrase 3' processing activity. In a few lines: (§1)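 Wild-type IN (200 nM final) preincubated with inhibitor 30 min at 30 °C in buffer of 50 mM NaCl, 1 mM HEPES pH 7.5, 50 μM EDTA, 50 μM DTT, 10% glycerol, 7.5 mM MnCl2, 0.1 mg/mL BSA, 10 mM 2-mercaptoethanol, 10% DMSO, 25 mM MOPS pH 7.2. Then 20 nM 5'-32P-labeled linear oligonucleotide substrate added, 1 h further. Quenched with formamide/EDTA loading dye.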

Experiment [2] concerns the target T1, Human immunodeficiency virus type 1 integrase. Briefly: Inhibition of HIV1 integrase strand transfer activity. In a few lines: as §1

The structures appear in SMILES notation. Bounds are passed on as bounds.

T1 sequence (Q7ZJM1 whole entry): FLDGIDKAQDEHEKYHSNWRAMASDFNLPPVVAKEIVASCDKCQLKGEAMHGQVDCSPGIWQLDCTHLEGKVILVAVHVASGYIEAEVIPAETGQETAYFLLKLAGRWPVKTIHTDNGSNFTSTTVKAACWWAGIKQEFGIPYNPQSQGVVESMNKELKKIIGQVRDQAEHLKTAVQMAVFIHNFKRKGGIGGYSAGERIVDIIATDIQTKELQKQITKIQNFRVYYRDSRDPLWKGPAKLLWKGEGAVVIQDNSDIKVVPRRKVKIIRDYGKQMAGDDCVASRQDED

Regarding `Cc1cccc(C(=O)Nc2cccc(C(=O)/C=C(\O)C(=O)O)c2)c1O`, the IC50 in experiment [1] turned out to be 48 µM; in experiment [2], 10 µM.

For `COc1ccc(C(=O)Nc2cccc(C(=O)/C=C(\O)C(=O)O)c2)cc1`, the IC50 in experiment [1] came out at 95 µM; in experiment [2], 19 µM.

For `O=C(O)/C(O)=C/C(=O)c1cccc(NC(=O)c2ccccc2Cl)c1`, the IC50 is 92 µM in experiment [1] and 18 µM in experiment [2].

`COc1ccccc1C(=O)Nc1cccc(C(=O)/C=C(\O)C(=O)O)c1`: the concentration for half-maximal inhibition (IC50) in experiment [1] is 73 µM; in experiment [2], 13 µM.

`COc1cccc(C(=O)Nc2cccc(C(=O)/C=C(\O)C(=O)O)c2)c1`: the results for the IC50 in experiment [1] and in experiment [2] were 69 µM and 12 µM, respectively.

In the case of `COc1cc(/C=C/C(=O)Nc2cccc(C(=O)/C=C(\O)C(=O)O)c2)ccc1O`, the 50% inhibitory concentration (IC50) in experiment [1] is 42 µM; in experiment [2] it was 11 µM.

Consider `O=C(/C=C/c1ccc(F)cc1)Nc1cccc(C(=O)/C=C(\O)C(=O)O)c1`, for which the 50% inhibitory concentration (IC50) in experiment [1] was 22 µM; in experiment [2], 7 µM.

With `O=C(/C=C/c1ccc(Cl)cc1)Nc1cccc(C(=O)/C=C(\O)C(=O)O)c1`, the results for the IC50 in experiment [1] and in experiment [2] were 18 µM and 4 µM, respectively.

Take `O=C(O)/C(O)=C/C(=O)c1cccc(NC(=O)c2ccco2)c1`: the IC50 in experiment [1] is over 100 µM; in experiment [2] it was 33 µM.

For `O=C(O)/C(O)=C/C(=O)c1cccc(NC(=O)c2ccccc2O)c1`, the results for the IC50 in experiment [1] and in experiment [2] were 41 µM and 11 µM, respectively.

Regarding `O=C(O)/C(O)=C/C(=O)c1cccc(NC(=O)c2cc([N+](=O)[O-])cc([N+](=O)[O-])c2O)c1`, the results for the half-inhibitory concentration (IC50) in experiment [1] and in experiment [2] were 8 µM and 2 µM, respectively.

As to `O=C(Cc1ccccc1)Nc1cccc(C(=O)/C=C(\O)C(=O)O)c1`, the IC50 in experiment [1] amounted to 56 µM; in experiment [2] it was 7 µM.

For the compound `O=C(O)/C(O)=C/C(=O)c1cccc(NC(=O)c2ccc(O)cc2)c1`, the results for the 50% inhibitory concentration (IC50) in experiment [1] and in experiment [2] were 81 µM and 13 µM, respectively.

`COc1ccc(/C=C/C(=O)Nc2cccc(C(=O)/C=C(\O)C(=O)O)c2)cc1`: the IC50 in experiment [1] worked out at 30 µM; in experiment [2] it was 11 µM.

Consider `O=C(O)/C(O)=C/C(=O)c1cccc(NC(=O)c2cccc(Cl)c2)c1`, for which the figures for the IC50 in experiment [1] and in experiment [2] were 57 µM and 15 µM, respectively.

With `O=C(O)/C(O)=C/C(=O)c1cccc(NC(=O)c2ccccc2)c1`, the IC50 in experiment [1] is over 100 µM; in experiment [2], 31 µM.

On to `O=C(/C=C/c1ccc(O)cc1)Nc1cccc(C(=O)/C=C(\O)C(=O)O)c1`, for which the IC50 in experiment [1] is 26 µM; in experiment [2], 7 µM.
